Active and inactive are the calls of the source. No cut-off for these calls is given here.
Columns and labels:
Leishmania braziliensis [1] = test: Antiprotozoal activity against promastigotes form of Leishmania braziliensis 2903 assessed as total lysis of parasites at 100 ug/ml after 24 hrs; assay type: functional, organism-based
In short: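 Promastigotes exposed to compound (dissolved in DMSO) at 100 µg/ml for 24 h at 28°. Viability judged by direct observation under an inverted microscope and scored as 0 (no lysis), + (less mobile than controls), ++ (modified or immobilized) or +++ (total lysis). Each assay run three times. Glucantime and pentamidine used as control drugs.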

Leishmania donovani [2] = test: Antiprotozoal activity against promastigotes form of Leishmania donovani pp-75 assessed as total lysis of parasites at 100 ug/ml after 24 hrs; assay type: functional, organism-based
In short: (§1)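 Promastigotes of each Leishmania strain exposed to test compound at 100 µg/ml, dissolved in DMSO, for 24 h at 28°. Viability judged by direct inverted-microscope observation and scored against controls: 0 no lysis; + less mobile; ++ modified or immobilized; +++ total lysis. Three independent runs.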

Leishmania amazonensis [3] = test: Antiprotozoal activity against promastigotes form of Leishmania amazonensis LV79 assessed as total lysis of parasites at 100 ug/ml after 24 hrs; assay type: functional, organism-based; in short: as §1
Leishmania amazonensis [4] = test: Antiprotozoal activity against promastigotes form of Leishmania amazonensis H-142 assessed as total lysis of parasites at 100 ug/ml after 24 hrs; assay type: functional, organism-based; in short: as §1
Trypanosoma cruzi = test: Antiprotozoal activity against trypomastigotes form of Trypanosoma cruzi Y at 250 ug/ml after 24 hrs; assay type: functional
In short: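 Bloodstream trypomastigotes taken from blood of T. cruzi-infected mice and incubated with test compound (DMSO solution) for 24 h at 4°. Parasites then counted. Assay done three times.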

Leishmania braziliensis [5] = test: Antiprotozoal activity against promastigotes form of Leishmania braziliensis 2903 assessed as immobilized parasites at 100 ug/ml after 24 hrs; assay type: functional, organism-based; in short: as §1
Leishmania amazonensis [6] = test: Antiprotozoal activity against promastigotes form of Leishmania amazonensis LV79 assessed as less mobile parasites at 100 ug/ml after 24 hrs; assay type: functional, organism-based; in short: as §1
Leishmania donovani [7] = test: Antiprotozoal activity against promastigotes form of Leishmania donovani pp-75 assessed as less mobile parasites at 100 ug/ml after 24 hrs; assay type: functional, organism-based; in short: as §1
Leishmania amazonensis [8] = test: Antiprotozoal activity against promastigotes form of Leishmania amazonensis H-142 assessed as less mobile parasites at 100 ug/ml after 24 hrs; assay type: functional, organism-based; in short: as §1
Leishmania donovani [9] = test: Antiprotozoal activity against promastigotes form of Leishmania donovani pp-75 assessed as immobilized parasites at 100 ug/ml after 24 hrs; assay type: functional, organism-based; in short: as §1

`N=C(N)c1ccc(OCCCCCOc2ccc(C(=N)N)cc2)cc1` was tested, and the Activity (Leishmania braziliensis [1]) was “Active”, the Activity (Leishmania donovani [2]) was “Active” and the Activity (Leishmania amazonensis [3]) was “Active”. The Activity (Leishmania amazonensis [4]) was “Active”.

For `COc1c(O)c(OC)c2c3c1CCN=C3C(C)(O)c1cc(O)ccc1-2` (stereo not given) [ISOGUATTOUREGIDINE], the Activity (Leishmania donovani [2]) was “Active”, the Activity (Leishmania amazonensis [3]) was “Active” and the Activity (Leishmania amazonensis [4]) was “Active”. The Activity (Trypanosoma cruzi) was 92% and the Activity (Leishmania braziliensis [5]) was “Active”.

Molecule `CN(C)c1ccc(C(=C2C=CC(=[N+](C)C)C=C2)c2ccc(N(C)C)cc2)cc1.[Cl-]` [GENTIAN VIOLET] has an Activity (Trypanosoma cruzi) of 100%.

With `COc1cccc2c1-c1c3c(c(OC)c4ccnc(c14)C2=O)OCO3` the Activity (Trypanosoma cruzi) was 46.6%.

With `COc1c(O)c2c3c(c1OC)-c1ccc(O)cc1C[C@@H]3NCC2` the Activity (Trypanosoma cruzi) was 2.55%.

`COc1c2c3c(c4c1OCO4)-c1c(O)cccc1C[C@H]3NCC2` [ELMERRILLICINE] was tested, and the Activity (Trypanosoma cruzi) was 0%.

In the case of `COc1c(O)cc(CCN(C)C)c2ccc3ccccc3c12` [ARGENTININE], the Activity (Leishmania amazonensis [6]) is reported as “Active”, the Activity (Leishmania donovani [7]) is reported as “Active” and the Activity (Leishmania amazonensis [8]) is reported as “Active”. For the same molecule, the Activity (Trypanosoma cruzi) was 81.3% and the Activity (Leishmania braziliensis [5]) was “Active”.

With `COc1c(O)c2c3c(c1OC)-c1ccccc1C[C@H]3NCC2` the Activity (Trypanosoma cruzi) was 68.2%.

`COc1cccc2c1-c1c3c(c(OC)c4c1[C@@H](C2)NCC4)OCO3` gave an Activity (Trypanosoma cruzi) of 35.7%.

`COc1c2c3c(c4c1OCO4)-c1ccc(O)cc1C(C)(O)C3=NCC2` (stereo not given) was tested, and the Activity (Trypanosoma cruzi) was 0%.

In the case of MEGLUMINE ANTIMONATE, the Activity (Leishmania braziliensis [1]) is reported as “Active”, the Activity (Leishmania donovani [2]) is reported as “Active” and the Activity (Leishmania amazonensis [3]) is reported as “Active”. For the same molecule, the Activity (Leishmania amazonensis [4]) was “Active”.

For `COc1cc2c(cc1O)C[C@H]1c3cc(O)c(OC)cc3CCN1C2` [COREXIMINE], the Activity (Leishmania amazonensis [6]) was “Active”, the Activity (Leishmania donovani [9]) was “Active” and the Activity (Leishmania amazonensis [8]) was “Active”. For the same molecule, the Activity (Trypanosoma cruzi) was 0% and the Activity (Leishmania braziliensis [5]) was “Active”.

— ChEMBL document CHEMBL1148039, “New aporphine alkaloids from guatteria foliosa” (1994)
